# Results: PMC8693751 (RSC Advances, 2021)
# “Also recorded” adds a separate entry of the source. Read-outs that look alike come from different tables or passages of the source.
# What was measured:
# [1] = test system: T. cruzi amastigotes (Tulahuen strain); experiment: Amastigote assay; type: cell-based; conditions: Trypanosoma cruzi, L929, read-out: Amastigote, IC50
# Method in brief: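 Tulahuen T. cruzi expressing E. coli beta-galactosidase, grown in L-929 fibroblasts in RPMI 1640 without phenol red with 10% FBS and glutamine. Fibroblasts were seeded at 4.0 × 10³/well overnight (37 °C, 5% CO2), then given trypomastigotes at 4.0 × 10⁴/well for 2 h before the free parasites were removed. At 48 h, test compound in DMSO was added (0.625–20 μg mL−1, six levels, quadruplicate). After 7 days, 100 μM chlorophenol red β-D-galactopyranoside and 0.1% Nonidet P-40 were added overnight at 37 °C and A570 read as % growth inhibition. Benznidazole was the positive control; two independent experiments.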
# [2] = test system: L. amazonensis promastigotes; experiment: Leishmanicidal activity against promastigote forms, L. amazonensis; type: cell-based, Leishmania amazonensis
# Method in brief: (§1)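 Promastigotes (L. amazonensis WHOM/00LTB0016; L. infantum MHOM/MA/67/ITMAP-263) at 1 × 10⁶ cells/mL in Schneider's medium with 10% FBS were exposed to eight test compound levels (1.5–200 μg mL−1) for 72 h at 26 °C. Untreated cells were the negative control and miltefosine the standard.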
# [3] = test system: L. infantum promastigotes; experiment: Leishmanicidal activity against promastigote forms, L. infantum; type: cell-based, Leishmania infantum
# Method in brief: as §1
# [4] = test system: L. infantum promastigotes; conditions: cited from earlier work
# [5] = test system: L. amazonensis promastigotes; conditions: cited from earlier work
# [6] = test system: T. cruzi trypomastigotes; experiment: Cell death assessment through flow cytometry; type: cell-based, Trypanosoma cruzi; conditions: for double-positive (double-stained) cells (upper right quadrant): 24 hours
# Method in brief: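 […] trypomastigotes taken from infected L929 supernatant were seeded at 4 × 10⁵/well in RPMI-1640 with test compound (in DMSO) at three levels, 37 °C for 24 h. Benznidazole was the positive control and medium the negative control. Cells were washed in PBS, placed in binding buffer, and labelled with propidium iodide (50 μg mL−1 solution) plus Annexin-FITC for 15 min at room temperature in the dark. 20000 events were acquired, in triplicate, and analysed by ANOVA with Dunnett's test (p < 0.05).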
# [7] = test system: LLC-MK2 cells; conditions: read-out: LLC-MK2, CC50, cited from earlier work
# [8] = Leishmania amazonensis, 72 h, read-out: Promastigotes IC50L.Ama, 72 hours
# [9] = Leishmania infantum, 72 h, read-out: Promastigotes IC50L.Inf, 72 hours
# [10] = read-out: IC50L.inf, earlier carboxylic acids
SMILES,"IC50 [2, 8] [µM]","IC50 [3, 9] [µM]",other results
"CCOC(=O)c1csc(NN=Cc2cccc(Cl)c2)n1 [1a, Ethyl 2-(2-(3-chlorobenzylidene)hydrazinyl)thiazole-4-carboxylate]",189,164,IC50 [1]: 16.9 µM
"CCOC(=O)c1csc(NN=Cc2ccccc2Cl)n1 [1b, Ethyl 2-(2-(2-chlorobenzylidene)hydrazinyl)thiazole-4-carboxylate]",27.9,14.4,"IC50 [4, 10]: 59.5 µM; IC50 ([5]; read-out: IC50L.ama, earlier carboxylic acids): 34.5 µM"
"CCOC(=O)c1csc(NN=Cc2ccc(OC)cc2)n1 [1c, Ethyl 2-(2-(4-methoxybenzylidene)hydrazinyl)thiazole-4-carboxylate]",392,332,"IC50 [4, 10]: 85.3 µM"
"CCOC(=O)c1csc(NN=Cc2cccc(OC)c2)n1 [1d, Ethyl 2-(2-(3-methoxybenzylidene)hydrazinyl)thiazole-4-carboxylate]",159,104,–
"CCOC(=O)c1csc(NN=Cc2cccc(Br)c2)n1 [1e, Ethyl 2-(2-(3-bromobenzylidene)hydrazinyl)thiazole-4-carboxylate]",246,170,–
"CCOC(=O)c1csc(NN=Cc2ccccc2Br)n1 [1f, Ethyl 2-(2-(2-bromobenzylidene)hydrazinyl)thiazole-4-carboxylate]",23.3,23.5,"IC50 [1]: 56.5 µM; IC50 ([2]; read-out: Promastigotes IC50L.Ama, 72 hours): 24.3 µM; cell death mechanism of T. cruzi ([6]; PI / Annexin-V staining): necrosis and apoptosis; also recorded: consistent with necrosis; double-positive (double-stained) cells (upper right quadrant) ([6]; at 4 × IC50 (1f 3.32 μM; BZD 141.6 μM)): 17.58%"
"CCOC(=O)c1csc(NN=C(C)c2ccccc2)n1 [1g, Ethyl 2-(2-(1-phenylethylidene)hydrazinyl)thiazole-4-carboxylate]",43,37.4,IC50 [1]: 40.7 µM
"CCOC(=O)c1csc(NN=Cc2ccco2)n1 [1h, Ethyl 2-(2-(furan-2-ylmethylene)hydrazinyl)thiazole-4-carboxylate]",451,374,IC50 [1]: 75.4 µM
"CCOC(=O)CC1SC(=NN=Cc2ccccc2)NC1=O (centres unmarked) [2a, Ethyl 2-((2-benzylidene)hydrazono)-4-oxothiazolidine-5-acetate]",367,365,–
"COC(=O)CC1SC(=NN=Cc2ccc(Cl)cc2)NC1=O (centres unmarked) [2b, Methyl 2-(2-(4-chlorobenzylidene)hydrazono)-4-oxothiazolidine-5-acetate]",91.4,33.2,–
"CCOC(=O)CC1SC(=NN=Cc2ccccc2Cl)NC1=O (centres unmarked) [2c, Ethyl 2-(2-(2-chlorobenzylidene)hydrazono)-4-oxothiazolidine-5-acetate]",114,129,–
"CCOC(=O)CC1SC(=NN=Cc2ccc(Br)cc2)NC1=O (centres unmarked) [2d, Ethyl 2-(2-(4-bromobenzylidene)hydrazono)-4-oxothiazolidine-5-acetate]",14.6,14.5,–
"CCOC(=O)CC1SC(=NN=Cc2cccc(Br)c2)NC1=O (centres unmarked) [2e, Ethyl 2-(2-(3-bromobenzylidene)hydrazono)-4-oxothiazolidine-5-acetate]",120,116,–
"CCOC(=O)CC1SC(=NN=Cc2ccc([N+](=O)[O-])cc2)NC1=O (centres unmarked) [2f, Ethyl 2-(2-(4-nitrobenzylidene)hydrazono)-4-oxothiazolidine-5-acetate]",57.5,325,–
"CCOC(=O)CC1SC(=NN=Cc2cccc([N+](=O)[O-])c2)NC1=O (centres unmarked) [2g, Ethyl 2-(2-(3-nitrobenzylidene)hydrazono)-4-oxothiazolidine-5-acetate]",309,329,–
"CCOC(=O)CC1SC(=NN=Cc2ccccc2[N+](=O)[O-])NC1=O (centres unmarked) [2h, Ethyl 2-(2-(2-nitrobenzylidene)hydrazono)-4-oxothiazolidine-5-acetate]",17,295,–
"CCOC(=O)CC1SC(=NN=Cc2ccc(OC)cc2)NC1=O (centres unmarked) [2i, Ethyl 2-(2-(4-methoxybenzylidene)hydrazono)-4-oxothiazolidine-5-acetate]",169,147,–
"CCOC(=O)CC1SC(=NN=Cc2ccccc2OC)NC1=O (centres unmarked) [2j, Ethyl 2-(2-(2-methoxybenzylidene)hydrazono)-4-oxothiazolidine-5-acetate]",186,236,–
"CCOC(=O)CC1SC(=NN=Cc2cccc(O)c2)NC1=O (centres unmarked) [2k, Ethyl 2-(2-(3-hydroxybenzylidene)hydrazono)-4-oxothiazolidine-5-acetate]",364,370,–
"CCOC(=O)CC1SC(=NN=Cc2ccccc2O)NC1=O (centres unmarked) [2l, Ethyl 2-(2-(2-hydroxybenzylidene)hydrazono)-4-oxothiazolidine-5-acetate]",84.3,67.3,–
"CCOC(=O)CC1SC(=NN=Cc2ccc(C)cc2)NC1=O (centres unmarked) [2m, Ethyl 2-(2-(4-methylbenzylidene)hydrazono)-4-oxothiazolidine-5-acetate]",13.3,18.8,"IC50 ([3]; read-out: Promastigotes IC50L.Inf, 72 hours): 18.8 µM"
"CCOC(=O)CC1SC(=NN=Cc2ccccc2C)NC1=O (centres unmarked) [2n, Ethyl 2-(2-(2-methylbenzylidene)hydrazono)-4-oxothiazolidine-5-acetate]",268,168,–
"CCOC(=O)CC1SC(=NN=C2CCCc3ccccc32)NC1=O (centres unmarked) [2o, Ethyl 2-((2-(3,4-dihydronaphthalen-1(2H)-ylidene))hydrazono)-4-oxo-thiazolidin-5-acetate]",180,176,–
"CCOC(=O)CC1SC(=NN=Cc2ccc(O)c(OC)c2)NC1=O (centres unmarked) [2p, Ethyl 2-(2-(4-hydroxy-3-methoxybenzylidene)hydrazono)-4-oxothiazolidine-5-acetate]",233,320,–
"O=C(Cn1ccnc1[N+](=O)[O-])NCc1ccccc1 [BZD, Benznidazole, reference compound]",–,–,CC50 ([7]; standard drug BZD): 615 µM; IC50 [1]: 5.65 µM; double-positive (double-stained) cells (upper right quadrant) ([6]; at 2 × IC50 (1f 1.66 μM; BZD 70.8 μM)): 19.56%
"CCCCCCCCCCCCCCCCOP(=O)([O-])OCC[N+](C)(C)C [Miltefosine, reference compound]",–,–,"CC50 ([7]; standard drug Miltefosine): 12.3 µM; IC50 ([4]; read-out: Promastigotes IC50L.Inf, standard drug Miltefosine): 53.7 µM; IC50 ([5]; read-out: Promastigotes IC50L.Ama, standard drug Miltefosine): 36.3 µM"
